NR1D1 modulator = modulators of Rev-erb alpha DNA binding, primary screen, biochemical, FITC-DNA, fluorescence polarization, uHTS. Nuclear receptor subfamily 1 group D member 1 (Homo sapiens), P20393. 370,000 compounds, 0.79% hits. Rev-erbα–FITC-DNA binding, 90 min. activity, % at 10 µM;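 active = activity above about 14%, limit read from the data; passing the limit was not always enough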;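 note: 0% = DMSO wells with 35 nM protein and 100% = DMSO wells with 750 nM protein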
Target sequence (P20393 whole entry, looked up): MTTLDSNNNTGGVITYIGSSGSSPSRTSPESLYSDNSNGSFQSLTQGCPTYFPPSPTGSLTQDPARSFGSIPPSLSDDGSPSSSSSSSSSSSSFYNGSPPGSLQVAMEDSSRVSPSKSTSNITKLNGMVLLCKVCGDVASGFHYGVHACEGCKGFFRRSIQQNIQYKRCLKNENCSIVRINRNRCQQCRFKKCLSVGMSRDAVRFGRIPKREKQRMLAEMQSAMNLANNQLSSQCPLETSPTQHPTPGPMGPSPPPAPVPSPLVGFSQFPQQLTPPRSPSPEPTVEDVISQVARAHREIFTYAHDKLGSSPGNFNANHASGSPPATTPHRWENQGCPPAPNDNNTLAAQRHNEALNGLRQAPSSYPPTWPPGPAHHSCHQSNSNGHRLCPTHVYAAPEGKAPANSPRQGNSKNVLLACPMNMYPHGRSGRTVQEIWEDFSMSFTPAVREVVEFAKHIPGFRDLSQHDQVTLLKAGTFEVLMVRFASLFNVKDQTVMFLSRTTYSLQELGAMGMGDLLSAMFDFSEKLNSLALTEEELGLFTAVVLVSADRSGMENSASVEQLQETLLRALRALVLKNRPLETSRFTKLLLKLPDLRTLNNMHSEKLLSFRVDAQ
CSN deneddyl inh = inhibitors of CSN-mediated cullin deneddylation, primary screen, biochemical, fluorescence polarization, uHTS; COP9 signalosome complex subunit 5 (Homo sapiens), Q92905; 360,000 compounds, 0.38% hits; Purified CSN, SCF-Nedd8-OG deneddylation; inhibition, % at 12.5 µM; AID 651999, 2013;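 active = pattern-corrected inhibition above about 35%, with an unprinted fluorescence ratio check between 0.5 and 1.5, limit read from the data, passing the limit was not always enough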;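 note: 0% = enzyme with substrate and 100% = substrate without enzyme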
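test system = HEK293T-derived human Csn5 enzyme | amount = 0.24 nM Csn5 enzyme, final concentration | medium = Tris/NaCl/DTT buffer, pH 7.5 | schedule = 90 min reaction at room temperature | signal = FP | evaluation = inhibition of Csn5 cleavage, % | compound dosing = single dose of 12.5 µM compound with 0.25% DMSO | probe or stimulus = 10 nM SCFSkp2-Nedd8OG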
aDG glyco up = activators of alpha-DG glycosylation, primary screen, uHTS, Pro5-aDG cells, AlphaScreen. alpha-DG glycosylation AlphaScreen (IIH6); 0% Pro5, 100% B10-LARGE cell signal. activation, % at 10 µM. 360,000 compounds, 0.22% hits;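 active = activation of at least 8% versus controls, or a plate z-score of at least 8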;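 note: Pro5 are CHO cells carrying HIG-tagged alpha-DG that lacks glycosylation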
HNF4A DNA FP = change in binding of human HNF4A to DNA, primary screen, biochemical, fluorescence polarization, FITC-DNA; Hepatocyte nuclear factor 4-alpha (Homo sapiens), P41235; 360,000 compounds, 0.3% hits; activity change, % at 10 µM; 1 h; in the data active = activity change above about 30%, passing the limit was not always enough
Rev-erbA confirm = modulators of Rev-erb alpha DNA binding, confirmation, biochemical, FITC-DNA, fluorescence polarization, single point; 90 min; 3,000 compounds, 61% hits; activation, % at 25 µM; AID 1259319, 2017; shares compounds with NR1D1 modulator;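 active = activation at or above a set limit, or at least 3 SD above the negative control mean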;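 note: 0% = 35 nM protein with DMSO and 100% = 750 nM protein high control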
RORg counter = modulation of RORgamma DNA binding, dose response, counter-screen for Rev-erb alpha modulator project, biochemical, fluorescence polarization, FITC-DNA; shares compounds with NR1D1 modulator; purified RORgamma protein-FITC-DNA binding; IC50, µM; 910 compounds, 8% hits; AID 1259320, 2017;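 active = Compounds whose fitted half-maximal concentration for disrupting protein-DNA binding is below 10 micromolar; the record names Rev-erb in its text, so the target is in doubt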
* marks the source's active call; other numbers are inactive results; · = no result shown; + = active, no number. In the library only some 1.5% were active in any assay of this set; here they are far more common.

SMILES	NR1D1 modulator	CSN deneddyl inh	aDG glyco up	HNF4A DNA FP	Rev-erbA confirm	others
CCOC(=O)[C@]12CCCC=C1N(Cc1ccc(OC)cc1)C(=O)[C@@H]2CC(=O)NCc1cccc2ccccc12	1.3	·	·	·	·
COc1ccc(-n2c(COc3ccc(C)cc3)nnc2SCC(=O)c2ccc(-c3ccccc3)cc2)cc1	44.5*	·	·	·	27.8*
COc1ccc(-c2cc(C(F)(F)F)nc(N3CCOCC3)n2)cc1	0.2	-2.5	0.1	-1.5	·
COc1ccc2cc(C(=O)N/N=C/c3sc4ccccc4c3O)ccc2c1	28.0*	65.7	-0.1	133.0	26.5*
O=S(=O)(CC1NCc2ccccc21)NCCc1ccccc1 (stereo not drawn)	8.2	·	·	·	·
O=C1c2cccc3c(O)ccc(c23)C(=O)N1c1ccc(Cl)cc1	59.9*	-75.8	0.6	-100.1	53.1*	RORg counter=9.4*
COc1ccc(Cn2cc(COC(=O)Nc3ccc(F)cc3)nn2)cc1	-1.8	·	·	·	·
C[C@@H]1CCN(C2CC2)S(=O)(=O)c2ccc(N3CCC[C@@H]3CO)cc2O1	2.9	·	·	·	·
Cc1c(C(=O)Nc2ccc(S(=O)(=O)Nc3ncccn3)cc2)oc2ccccc12	-6.6	5.8	-0.2	-1.1	·
COc1cccc(COC(=O)c2cc(S(=O)(=O)N3CCCCC3)ccc2N2CCOCC2)c1OC	20.4*	4.7	-0.2	-0.3	-0.4
Cc1ccc(-c2nnc(SCC(=O)Nc3ccc4c(c3)OCCO4)n2-c2ccc(Cl)cc2)cc1	-1.2	·	·	·	·
O=C(O)CCN1C(=O)c2ccc(NC(=O)c3cccs3)cc2C1=O	-0.8	2.2	-0.1	-0.6	·
CCn1cc(C(=O)OCC(=O)Nc2cccc(Cl)c2Cl)c(=O)c2ccc(C)nc21	42.5*	-4.8	0.3	-0.1	18.9*
CCCCN1C(=O)/C(=C/C=C2/CC(C)(C)CN2C)SC1=S	83.6*	-95.2	-0.6	-78.4	94.5*	RORg counter=9.78*
COC(=O)C1CN(Cc2ccccc2)CCS(=O)(=O)N1Cc1cn(Cc2ccccc2)nn1 (stereo not drawn)	-4.3	·	·	·	·
CCOC(=O)Nc1ccc2c(COC(=O)CNS(=O)(=O)c3cccc(Br)c3)cc(=O)oc2c1	75.7*	-4.3	-0.4	3.9	43.1*
CC(C)c1cccc(-c2ccc3c(c2)S(=O)(=O)c2cccc(C(=O)O)c2C3=O)c1	0.3	3.5	0.1	-1.6	·
COc1ccc2oc(=O)c(C(=O)NCc3ccc(F)cc3)cc2c1	29.8*	1.1	0.0	-1.8	12.7
O=C(NC1CC1c1ccccc1)N1CCC(c2nc3ccc(Cl)cc3[nH]2)CC1 (stereo not drawn)	-6.7	·	·	·	·
CC(=O)c1cc2c(cc1NC(=O)c1cccc(S(=O)(=O)N3CCN(C)CC3)c1)OCO2	19.8*	15.6	-0.1	-2.6	5.2
CC(C)c1cc(-c2cc(-c3ccccc3)on2)nc(NC2CCCC2)n1	0.7	1.6	0.2	0.4	·
CC(C)CN1CN2Cc3cc(F)ccc3C2CS1(=O)=O (stereo not drawn)	-1.5	·	·	·	·
Cc1ccc(-c2cc(C(=O)N(C)Cc3cnn(C)c3C)c3cc(Br)ccc3n2)cc1	11.1	0.5	-0.3	0.5	·
N#Cc1ccc(-c2nc3ccc(Br)cn3c2Cc2ccccc2)cc1	21.9*	3.3	0.4	-0.9	14.3*
Cc1c(Br)ccc(NC(=O)Cn2nc(-c3cccs3)ccc2=O)c1C	50.4*	11.2	-0.1	-4.1	42.2*	RORg counter=>40
SMILES	NR1D1 modulator	CSN deneddyl inh	aDG glyco up	HNF4A DNA FP	Rev-erbA confirm	others
O=C(Nc1nc(=O)c2ccccc2s1)c1ccc(F)cc1	78.7*	11.9	-0.1	-0.3	69.7*	RORg counter=>40
Cc1ccc(C)c(NC(=O)CN(C)C(=O)c2ccc(-c3ccc(Cl)cc3)o2)c1	25.6*	6.2	-0.2	-1.3	17.8*
CC(C)(C)C(=O)Nc1ccc2oc(-c3cc(F)c(F)cc3Cl)nc2c1	22.3*	2.0	1.8	-0.2	13.8
S=c1[nH]nc(-c2ccco2)n1-c1ccccc1Cl	1.4	-0.7	2.0	-1.0	·
COc1ccc(CN2CCCC(CO)(Cc3ccc(F)cc3)C2)cc1C (stereo not drawn)	12.6*	-0.6	0.0	0.4	3.1
COc1cccc(-n2c(SCC(=O)N3CCc4ccccc43)nnc2-c2c[nH]c3ccccc23)c1	2.5	-0.1	-0.1	-2.1	·
CCOC(=O)CCSc1nc(-c2ccc3c(c2)OCO3)cc(C(F)(F)F)c1C#N	20.6*	-2.5	0.1	-1.8	15.2
COc1ccc(NC(=O)Cn2nnc(C(=O)NCc3ccc4c(c3)OCO4)c2N)cc1	2.4	2.9	-0.7	0.7	·
CS(=O)(=O)c1ccc2nc(NC(=O)c3cc(-c4ccccc4)nn3-c3ccccc3)sc2c1	42.4*	4.2	-0.1	2.5	18.8*
Cc1ccc2nc(-c3cc(-c4ccccc4)no3)cn2c1	36.6*	4.8	-0.1	9.9	18.8*
O=C(O)CSc1nc2ccccc2s1	-7.0	-3.4	-0.1	2.1	·
COc1cc2c(cc1OC)C1(Nc3c-2c(C)nn3-c2ccccc2)C(=O)Nc2ccccc21 (stereo not drawn)	18.3*	-1.9	0.0	0.5	3.2
C=CCN(CC#Cc1ccc(C(F)(F)F)cc1)Cc1ccc(OC)cc1OC	5.6	·	·	·	·
COc1cc2c3nnc(-c4ccc(F)cc4)c-3cn(Cc3ccc(F)cc3)c2cc1OC	35.3*	26.9	-0.1	5.7	27.3*
CC(C)c1ccc2oc(=O)cc(CN3CCCCC3)c2c1	10.6	0.9	-0.1	-0.8	·
CCCn1c(=O)[nH]c(=O)c2c(C(=O)OCC)cc(-c3cccs3)nc21	29.5*	14.3	0.0	5.3	26.7*
CNC(=O)c1c(NC(=O)c2ccc(S(=O)(=O)N3CCCCC3)cc2)sc2c1CCN(C(C)C)C2	-6.9	11.3	-0.1	13.7	·
Cc1nc(SCC(=O)NCc2ccco2)c2oc3ccccc3c2n1	-4.9	-0.2	0.1	3.4	·
O=C(CN1CCc2onc(-c3ccc(-n4cc(COc5ccc([N+](=O)[O-])cc5)nn4)cc3)c2C1=O)N1CCOCC1	-3.8	·	·	·	·
Cc1cccnc1NC(=O)c1cc2ccccc2oc1=O	43.2*	-1.5	-0.2	-0.1	6.8
CCCC(=O)Nc1ccc(-c2nc3cc(C)c(C)cc3o2)c(O)c1	17.1*	2.7	-0.1	1.2	5.7
COC(=O)[C@]12C[C@H](CC(=O)NCc3cccc4ccccc34)C(=O)N(Cc3ccco3)C1=C[C@H](C(C)(C)C)O[C@@H]2C	-3.6	·	·	·	·
O=C(NC1CCCCN(Cc2cccc(C(F)(F)F)c2)C1=O)c1cccc(C(F)(F)F)c1 (stereo not drawn)	0.5	·	·	·	·
